Residue numbers refer to the chain shown, from its start.

What all share (assay): Blockage of macroscopic current by external Ca2+ or Mg2+, outside-out patches
Holding throughout (type): biochemical

Assay [1] deals with T1, E340G mutant bovine olfactory CNG channel (Bos taurus, UniProt Q03041, E340G).
T1 sequence (Q03041 1-663 E340G): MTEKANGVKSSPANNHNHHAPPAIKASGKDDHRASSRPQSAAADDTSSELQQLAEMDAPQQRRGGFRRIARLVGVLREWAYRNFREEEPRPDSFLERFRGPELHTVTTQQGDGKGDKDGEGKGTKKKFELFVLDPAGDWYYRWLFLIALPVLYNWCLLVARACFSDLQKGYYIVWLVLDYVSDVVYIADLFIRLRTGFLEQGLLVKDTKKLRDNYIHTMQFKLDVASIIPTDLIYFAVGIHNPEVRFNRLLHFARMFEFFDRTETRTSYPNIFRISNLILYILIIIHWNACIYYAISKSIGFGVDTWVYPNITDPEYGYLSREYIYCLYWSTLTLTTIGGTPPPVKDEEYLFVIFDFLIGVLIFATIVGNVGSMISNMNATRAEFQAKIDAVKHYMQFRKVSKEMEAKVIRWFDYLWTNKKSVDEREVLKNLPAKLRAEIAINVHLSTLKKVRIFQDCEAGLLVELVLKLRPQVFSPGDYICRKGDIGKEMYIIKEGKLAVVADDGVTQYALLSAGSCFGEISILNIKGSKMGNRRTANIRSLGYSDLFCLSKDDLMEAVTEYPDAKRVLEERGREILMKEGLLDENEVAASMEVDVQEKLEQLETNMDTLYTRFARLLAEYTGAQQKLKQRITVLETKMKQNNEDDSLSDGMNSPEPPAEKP
The following applies: for Ki: mean ± SD. An outline of the steps: (§1)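 Xenopus oocytes injected with wild-type or mutant channel mRNA; outside-out patches with 100 μM cGMP in the pipette. Bath: 110 mM NaCl, 2 mM EDTA, 10 mM HEPES, pH 7.4, plus Ca2+ (NTA-buffered) or Mg2+ (EDTA-buffered); unbuffered above 0.1 mM. Five 1-s ramps (−80 to +80 mV) averaged, leak subtracted. Current normalised to divalent-free current at the same voltage, Hill-fitted per patch; Ki and n given as mean ± SD.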

The target of assay [2] is T2, E340N^‡ mutant bovine olfactory CNG channel (Bos taurus, UniProt Q03041, E340Q).
T2 sequence (Q03041 1-663 E340Q): T1 sequence (Q03041 1-663 E340G) with G340Q
An outline of the steps:
as §1

Assay [3] has as its target T3, E340N mutant bovine olfactory CNG channel (Bos taurus, UniProt Q03041, E340N).
T3 sequence (Q03041 1-663 E340N): T1 sequence (Q03041 1-663 E340G) with G340N
The following applies: for Ki: mean ± SD. An outline of the steps: as §1

[4] abbreviates: external Mg2+, −80 mV, one experiment.

Turning to `[Ca+2]` [Ca^2+], the “n, Hill coefficient of blockage” value in assay [1] (external Ca2+, +80 mV) came out at 0.6 ± 0.2; in assay [1] (external Ca2+, −80 mV), 0.4 ± 0.1; in assay [2] (external Ca2+, +80 mV), 0.5 ± 0.2; in assay [2] (external Ca2+, −80 mV) it was 0.4 ± 0.2; in assay [3] (external Ca2+, +80 mV), 0.6 ± 0.2; in assay [3] (external Ca2+, −80 mV), 0.6 ± 0.1. Also, the inhibition constant (Ki) in assay [1] (external Ca2+, +80 mV) is 26 ± 9.8 mM; in assay [1] (external Ca2+, −80 mV) it was 6.3 ± 2.5 mM; in assay [2] (external Ca2+, +80 mV, mean ± SD) it was 19 ± 12 mM; in assay [2] (external Ca2+, −80 mV, mean ± SD) it was 2.1 ± 0.6 mM; in assay [3] (external Ca2+, +80 mV), 29 ± 6 mM; in assay [3] (external Ca2+, −80 mV), 6.5 ± 4 mM.
Consider `[Mg+2]` [Mg^2+], for which the “n, Hill coefficient of blockage” value is recorded as 0.8 ± 0.2 in assay [1] (external Mg2+, +80 mV); 0.7 ± 0.1 in assay [1] (external Mg2+, −80 mV); 0.3 in assay [2] (external Mg2+, +80 mV, one experiment); 0.5 in assay [2] (setting [4]); 0.6 ± 0.1 in assay [3] (external Mg2+, +80 mV); 0.6 ± 0.1 in assay [3] (external Mg2+, −80 mV). Moreover, the Ki was determined as 9.5 ± 3.9 mM in assay [1] (external Mg2+, +80 mV); 1.1 ± 0.3 mM in assay [1] (external Mg2+, −80 mV); 3.4 mM in assay [2] (setting [4]); 50 ± 3.6 mM in assay [3] (external Mg2+, +80 mV); 17 ± 7.2 mM in assay [3] (external Mg2+, −80 mV).

Broadly, the Ki is a measure of affinity in units of concentration, obtained from inhibition or displacement.

Values taken from article PMC2233693 (The Journal of General Physiology, 2000).
